Experimental data: ChEMBL document CHEMBL4190230, “Structurally Diverse Diterpenoids from Isodon scoparius and Their Bioactivity” (J Nat Prod, 2017)

What was measured:
Assay type in all cases: functional, cell-based
HL-60 = assay: Antiproliferative activity against human HL60 cells after 48 hrs by MTS assay; conditions: HL-60, 48 h
In short: (§1)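 Cells grown in RPMI-1640 or DMEM with 10% FBS at 37 °C, 5% CO2. Seeded, 12 h at 37 °C, then 40 μM single-concentration screen, 48 h exposure, MTS read-out. Compounds reaching 50% growth inhibition retested at 0.064, 0.32, 1.6, 8 and 40 μM in triplicate; cisplatin and paclitaxel positive controls; IC50 by Reed and Muench method.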

SW480 = assay: Antiproliferative activity against human SW480 cells after 48 hrs by MTS assay; conditions: SW480, 48 h; in short: as §1
SMMC-7721 = assay: Antiproliferative activity against human SMMC7721 cells after 48 hrs by MTS assay; conditions: SMMC-7721, 48 h; in short: as §1
MCF7 = assay: Antiproliferative activity against human MCF7 cells after 48 hrs by MTS assay; conditions: MCF7, 48 h; in short: as §1
A549 = assay: Antiproliferative activity against human A549 cells after 48 hrs by MTS assay; conditions: A549, 48 h; in short: as §1
RAW264.7 = assay: Inhibition of LPS-induced NO production in mouse RAW264.7 cells after 18 hrs by Griess assay; conditions: RAW264.7, 18 h
In short: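 RAW264.7 macrophages seeded at 1.5 × 10^5 cells/well, given serial dilutions (top 20 μM) in triplicate, then stimulated with 1 μg/mL LPS for 18 h. Supernatant nitrite measured with Griess reagent, 5 min, absorbance 570 nm. L-NMMA positive control; parallel MTS viability check to exclude cytotoxic interference.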

IC50 (HL-60)	IC50 (SW480)	IC50 (SMMC-7721)	IC50 (MCF7)	IC50 (A549)	IC50 (RAW264.7)	Structure (SMILES)
> 40 µM	> 40 µM	> 40 µM	> 40 µM	> 40 µM		C=C1[C@@H](O)[C@@]23CC[C@H]4[C@@](C)(CCC[C@@]4(C)C=O)[C@@H]2[C@@H](OC(C)=O)C[C@]1(O)C3
> 40 µM	> 40 µM	> 40 µM	> 40 µM	> 40 µM		C=C1[C@@H](O)[C@@]23CC[C@@H]4C(C)(C)[C@H](O)CC[C@@]4(C)[C@@H]2[C@@H](O)C[C@]1(O)C3
> 40 µM	> 40 µM	> 40 µM	> 40 µM	> 40 µM		C=C1C(=O)[C@]23C[C@@]1(O)C[C@H](OC(C)=O)[C@H]2[C@@]1(C)[C@H](C[C@H]3O)[C@](C)(CO)CC[C@@H]1O
> 40 µM	> 40 µM	> 40 µM	> 40 µM	> 40 µM		C[C@@]1(CO)CCC[C@@]2(C)[C@H]1C[C@@H](O)C1=CC(=O)CC[C@@]12O
> 40 µM	> 40 µM	> 40 µM	> 40 µM	> 40 µM		C=C1[C@@H](O)[C@@]23CC[C@@H]4[C@@](C)(CO)CCC[C@@]4(C)[C@@H]2[C@@H](OC(C)=O)C[C@]1(O)C3
7 µM	2.5 µM	4.7 µM	11 µM	19.6 µM	3.1 µM	C=C1C(=O)[C@]23C[C@@]1(O)C[C@H](OC(C)=O)[C@H]2[C@@]1(C)[C@H](C[C@H]3O)C(C)(C)CC[C@@H]1O
1 µM	0.9 µM	1.5 µM	2.9 µM	4.4 µM	1 µM	C=C1C(=O)[C@@]23CC[C@@H]4C(C)(C)[C@@H](O)CC[C@@]4(C)[C@@H]2[C@@H](OC(C)=O)C[C@]1(O)C3
> 40 µM	> 40 µM	> 40 µM	> 40 µM	> 40 µM		C=C1[C@@H](O)[C@@]23CC[C@@H]4C(C)(C)[C@H](O)CC[C@@]4(C)[C@@H]2[C@@H](OC(C)=O)C[C@]1(O)C3
> 40 µM	> 40 µM	> 40 µM	> 40 µM	> 40 µM		C=C1[C@@H](O)[C@@]23CC[C@@H]4[C@@](C)(CO)CCC[C@@]4(C)[C@@H]2[C@@H](O)C[C@]1(O)C3
> 40 µM	> 40 µM	> 40 µM	> 40 µM	> 40 µM		C=C1[C@@H](O)[C@@]23CC[C@@H]4C(C)(C)[C@@H](O)CC[C@@]4(C)[C@@H]2[C@@H](OC(C)=O)C[C@]1(O)C3
3.2 µM	1.3 µM	3.9 µM	4.8 µM	13.4 µM	1.8 µM	C=C1C(=O)[C@]23C[C@@]1(O)C[C@H](OC(C)=O)[C@H]2[C@@]1(C)[C@H](C[C@H]3O)[C@](C)(COC(C)=O)CC[C@@H]1O
< 0.008 µM	< 0.008 µM	< 0.008 µM	< 0.008 µM	< 0.008 µM		CC(=O)O[C@H]1C(=O)[C@@]2(C)[C@H]([C@H](OC(=O)c3ccccc3)[C@]3(O)C[C@H](OC(=O)[C@H](O)[C@@H](NC(=O)c4ccccc4)c4ccccc4)C(C)=C1C3(C)C)[C@]1(OC(C)=O)CO[C@@H]1C[C@@H]2O [PACLITAXEL]
					39.9 µM	CNC(=N)NCCC[C@H](N)C(=O)O [TILARGININE ACETATE]
